Reference: ChEMBL document CHEMBL1136138, “HIV protease inhibitors with picomolar potency against PI-Resistant HIV-1 by extension of the P3 substituent” (Bioorg Med Chem Lett, 2003)

Key:
MT4 [1] = assay: Compound was tested for their ability to inhibit spread of PI-resistant HIV-1 (strain Q-18C) viral infection in MT-4 human T-lymphoidcell; format: functional; settings: read-out: CIC95
Procedure, shortened: (§1)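 Spread of infection was measured in MT4 human T-lymphoid cells infected with viral constructs derived from the resistant clinical strains. The value is CIC95, the concentration that inhibits 95% of viral spread. "≤" and "≥" values are the lowest and highest concentrations tested.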

MT4 [2] = assay: Compound was tested for their ability to inhibit spread of PI-resistant HIV-1 (strain V-60C) viral infection in MT-4 human T-lymphoidcell; format: functional; settings: read-out: CIC95; procedure, shortened: as §1
[3] = molecular target: T1, Human immunodeficiency virus type 1 protease (Human immunodeficiency virus 1, UniProt Q72874); assay: Inhibitory activity against HIV-1 Protease from PI-resistant HIV-1 (strain V-18C)
MT4 [4] = assay: Compound was tested for their ability to inhibit spread of wild-type NL4-3 viral infection in MT-4 human T-lymphoidcell; format: functional; settings: read-out: CIC95
Procedure, shortened: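 Viral spread assay in MT4 human T-lymphoid cells infected with a viral construct derived from wild-type NL4-3. The read-out is CIC95, the concentration that blocks 95% of the spread of infection. Values marked ≤ or ≥ are the lowest or highest concentrations tested.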

MT4 [5] = assay: Compound was tested for their ability to inhibit spread of PI-resistant HIV-1 (strain K-60C) viral infection in MT-4 human T-lymphoidcell; format: functional; settings: read-out: CIC95; procedure, shortened: as §1
[6] = molecular target: T1, Human immunodeficiency virus type 1 protease; assay: Inhibitory activity against HIV-1 Protease from PI-resistant HIV-1 (strain Q-18C)
[7] = molecular target: T1, Human immunodeficiency virus type 1 protease; assay: Inhibitory activity against HIV-1 Protease from PI-resistant HIV-1 (strain K-60C)
MT4 [8] = assay: Compound was testedm for their ability to inhibit spread of PI-resistant HIV-1 (strain V-60C) viral infection in MT-4 human T-lymphoidcell; format: functional; settings: read-out: CIC95; procedure, shortened: as §1
[9] = In vitro intrinsic clearance in human liver microsome; format: ADME; settings: liver microsomes
Cytochrome P450 3A4 = Cytochrome P450 3A4 (Homo sapiens, UniProt P08684); assay: In vitro inhibition of human liver microsome Cytochrome P450 3A4
Chain of Cytochrome P450 3A4 (P08684 whole entry): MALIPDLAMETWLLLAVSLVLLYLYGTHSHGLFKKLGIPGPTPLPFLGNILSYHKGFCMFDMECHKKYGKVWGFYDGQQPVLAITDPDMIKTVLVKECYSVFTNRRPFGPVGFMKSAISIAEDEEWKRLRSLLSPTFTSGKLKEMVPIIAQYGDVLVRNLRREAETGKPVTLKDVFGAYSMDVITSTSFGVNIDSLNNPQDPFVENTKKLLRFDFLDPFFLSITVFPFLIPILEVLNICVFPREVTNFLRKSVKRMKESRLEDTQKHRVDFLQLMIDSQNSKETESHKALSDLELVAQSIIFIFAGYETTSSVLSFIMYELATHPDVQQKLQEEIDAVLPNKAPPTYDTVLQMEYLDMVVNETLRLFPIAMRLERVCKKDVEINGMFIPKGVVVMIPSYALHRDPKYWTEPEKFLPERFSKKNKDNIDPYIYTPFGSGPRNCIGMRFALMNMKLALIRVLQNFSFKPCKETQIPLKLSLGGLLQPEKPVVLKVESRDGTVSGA

[10] = molecular target: T1, Human immunodeficiency virus type 1 protease; assay: Inhibitory activity against HIV-1 Protease from wild-type NL4-3 virus
[11] = Oral bioavailability in dog (dose 5 mg/kg); format: ADME, organism-based, Canis lupus familiaris; settings: in vivo
[12] = Cmax was determine after peroral administration at 5 mg/kg in dog; format: ADME, organism-based, Canis lupus familiaris; design: dose 5 mg/kg, route oral; settings: in vivo, po
Canis familiaris [13] = assay: (§2) Area under curve was determine after peroral administration at 5 mpk in dog; format: ADME, organism-based, Canis lupus familiaris; settings: in vivo, po, 5 mg/kg
Cytochrome P450 2D6 = Cytochrome P450 2D6 (Homo sapiens, UniProt P10635); assay: In vitro inhibition of human liver microsome Cytochrome P450 2D6; format: ADME, microsomes
Chain of Cytochrome P450 2D6 (P10635 whole entry): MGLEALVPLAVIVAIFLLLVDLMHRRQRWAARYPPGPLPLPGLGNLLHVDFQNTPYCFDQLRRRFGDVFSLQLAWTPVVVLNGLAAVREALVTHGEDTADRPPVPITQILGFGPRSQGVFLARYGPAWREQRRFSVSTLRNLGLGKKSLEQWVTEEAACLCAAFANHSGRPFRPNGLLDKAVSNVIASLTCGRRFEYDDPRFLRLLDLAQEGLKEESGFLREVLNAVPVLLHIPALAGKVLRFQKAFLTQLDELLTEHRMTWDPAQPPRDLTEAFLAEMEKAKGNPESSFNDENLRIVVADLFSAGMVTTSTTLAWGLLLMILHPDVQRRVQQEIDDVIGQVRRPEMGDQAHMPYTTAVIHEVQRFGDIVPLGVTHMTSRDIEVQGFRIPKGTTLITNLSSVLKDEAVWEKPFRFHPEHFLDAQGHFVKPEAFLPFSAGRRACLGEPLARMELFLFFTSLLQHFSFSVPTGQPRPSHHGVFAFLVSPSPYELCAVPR

Canis familiaris [14] = assay: Plasma clearance after peroral administration at 5 mpk in dog; format: ADME, organism-based, Canis lupus familiaris; settings: in vivo, po, 5 mg/kg
Cytochrome P450 2C9 = Cytochrome P450 2C9 (Homo sapiens, UniProt P11712); assay: In vitro inhibition of human liver microsome Cytochrome P450 2C9; format: ADME, microsomes
Chain of Cytochrome P450 2C9 (P11712 whole entry): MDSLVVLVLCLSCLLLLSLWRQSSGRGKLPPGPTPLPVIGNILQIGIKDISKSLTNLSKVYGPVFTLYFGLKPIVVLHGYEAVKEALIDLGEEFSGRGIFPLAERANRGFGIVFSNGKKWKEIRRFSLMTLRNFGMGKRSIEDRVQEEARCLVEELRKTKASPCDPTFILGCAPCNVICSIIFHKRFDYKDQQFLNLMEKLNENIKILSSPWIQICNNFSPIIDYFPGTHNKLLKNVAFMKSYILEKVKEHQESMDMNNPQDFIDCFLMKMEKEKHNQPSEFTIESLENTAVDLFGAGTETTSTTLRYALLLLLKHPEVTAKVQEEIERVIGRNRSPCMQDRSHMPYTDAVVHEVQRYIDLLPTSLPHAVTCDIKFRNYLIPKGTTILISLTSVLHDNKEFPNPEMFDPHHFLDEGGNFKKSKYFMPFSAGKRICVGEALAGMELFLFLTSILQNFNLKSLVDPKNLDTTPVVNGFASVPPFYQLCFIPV

[15] = Half life period was determine after peroral administration at 5 mpk in dog; format: ADME, organism-based, Canis lupus familiaris; settings: in vivo, po, 5 mg/kg
Canis familiaris [16] = assay: (§3) Plasma clearance after peroral administration at 10 mpk in dog; format: ADME, organism-based, Canis lupus familiaris; settings: in vivo, po, 10 mg/kg
[17] = Cmax was determine after peroral administration at 10 mpk in dog; format: ADME, organism-based, Canis lupus familiaris; design: dose 10 mpk, route oral; settings: in vivo, po, 10 mg/kg
[18] = Oral bioavailability in dog (dose 10 mg/kg); format: ADME, organism-based, Canis lupus familiaris; settings: in vivo
[19] = Half life period was determine after peroral administration at 10 mpk in dog; format: ADME, organism-based, Canis lupus familiaris; settings: in vivo, po, 10 mg/kg
Canis familiaris [20] = assay: (§4) Area under curve was determine after peroral administration at 10 mpk in dog; format: ADME, organism-based, Canis lupus familiaris; settings: in vivo, po, 10 mg/kg
[21] = Half life period was determine after peroral administration at 10 mpk in Rhesus; format: ADME, organism-based; settings: cercopithecidae, in vivo, po, 10 mg/kg
[22] = Area under curve was determine after peroral administration at 10 mpk in Rhesus; format: ADME; settings: cercopithecidae, in vivo, po, 10 mg/kg
[23] = Plasma clearance after peroral administration at 10 mpk in Rhesus; format: ADME, organism-based; settings: cercopithecidae, po, 10 mg/kg, read-out: Clp
[24] = Cmax was determine after peroral administration at 5 mpk in dog; format: ADME, organism-based, Canis lupus familiaris; design: dose 5 mpk, route oral; settings: in vivo, po, 5 mg/kg
[25] = Cmax was determine after peroral administration at 10 mpk in Rhesus; format: ADME, organism-based; design: dose 10 mpk, route oral; settings: cercopithecidae, in vivo, po, 10 mg/kg
[26] = Oral bioavailability in Rhesus monkey (dose 10 mg/kg p.o.); format: ADME, organism-based, Macaca mulatta; settings: in vivo
[27] = Oral bioavailability after peroral administration at 5 mpk in Dog; format: ADME, organism-based, Canis lupus familiaris; settings: in vivo, 5 mg/kg
[28] = as §3; format: ADME, organism-based, Canis lupus familiaris; settings: plasma, po, 10 mg/kg, read-out: Clp
[29] = as §4; format: ADME, organism-based, Canis lupus familiaris; settings: in vivo, po, 10 mg/kg
[30] = Plasma clearance after peroral administration at 5 mg/kg in dog; format: ADME, organism-based, Canis lupus familiaris; design: dose 5 mg/kg, route oral; settings: po, read-out: Clp
[31] = as §2; format: ADME, organism-based, Canis lupus familiaris; settings: in vivo, po, 5 mg/kg

In the case of `CC(C)(c1cc2cnccc2o1)N1CCN(C[C@@H](O)C[C@@H](Cc2ccccc2)C(=O)N[C@H]2c3ccccc3OC[C@H]2O)[C@H](C(=O)NCC(F)(F)F)C1`, the IC95 (MT4 [1]) is reported as 62 nM, the IC95 (MT4 [2]) is reported as 62 nM and the IC50 [3] is reported as 5.2 nM. It also gave an IC95 (MT4 [4]) of no more than 8 nM, an IC95 (MT4 [5]) of 250 nM and an IC50 [6] of 1.6 nM. The IC50 [7] was 5.8 nM.

`O=C(N[C@H]1c2ccccc2OC[C@H]1O)[C@H](Cc1ccccc1)C[C@H](O)CN1CCN(Cc2ccc(-c3cccnc3)o2)C[C@H]1C(=O)NCC(F)(F)F` gave an IC95 (MT4 [8]) of 15 nM, a CLint scaled [9] of 233 mL/min/kg and an IC50 (Cytochrome P450 3A4) of 440 nM. The IC50 [3] was 0.7 nM, the IC50 [10] was 0.03 nM and the bioavailability [11] was 2%. The Cmax [12] was 0.2 µM, the AUC (Canis familiaris [13]) was 0.1 µM·h and the IC95 (MT4 [4]) was no more than 8 nM. For the same compound, the IC50 (Cytochrome P450 2D6) was 6400 nM, the Clp (Canis familiaris [14]) was 25.2 mL/min/kg and the IC50 (Cytochrome P450 2C9) was greater than 30000 nM. For the same compound, the IC95 (MT4 [5]) was 15 nM, the half-life [15] was 41 min and the IC50 [7] was 0.3 nM.

With `O=C(N[C@H]1c2ccccc2OC[C@H]1O)[C@H](Cc1ccccc1)C[C@H](O)CN1CCN(Cc2ccc(-c3ccccn3)o2)C[C@H]1C(=O)NCC(F)(F)F` the CLint scaled [9] was 655 mL/min/kg, the Clp (Canis familiaris [16]) was 33.5 mL/min/kg and the IC95 (MT4 [1]) was 15 nM. It also gave an IC50 (Cytochrome P450 3A4) of 5200 nM, an IC95 (MT4 [2]) of 15 nM and a Cmax [17] of 0.9 µM. For the same compound, the IC50 [3] was 0.7 nM, the IC95 (MT4 [4]) was no more than 8 nM and the IC50 (Cytochrome P450 2D6) was 29600 nM. It also gave a bioavailability [18] of 4%, an IC50 (Cytochrome P450 2C9) greater than 30000 nM and an IC95 (MT4 [5]) of 31 nM. The half-life [19] was 50 min, the IC50 [6] was 0.4 nM and the AUC (Canis familiaris [20]) was 0.4 µM·h. The IC50 [7] was 0.5 nM.

`CC(C)(c1ccc(-c2ccncc2)o1)N1CCN(C[C@@H](O)C[C@@H](Cc2ccccc2)C(=O)N[C@H]2c3ccccc3OC[C@H]2O)[C@H](C(=O)NCC(F)(F)F)C1` showed a half-life [21] of 91 min, a CLint scaled [9] of 19 mL/min/kg and an AUC [22] of 9.9 µM·h. For the same compound, the CL/F [23] was 20.4 mL/min/kg, the IC50 (Cytochrome P450 3A4) was 10 nM and the IC95 (MT4 [2]) was 12 nM. The IC50 [3] was 1.2 nM, the IC50 [10] was 0.05 nM and the AUC (Canis familiaris [13]) was 11.3 µM·h. The Cmax [24] was 7.3 µM, the Cmax [25] was 4.4 µM and the IC95 (MT4 [4]) was no more than 8 nM. For the same compound, the IC50 (Cytochrome P450 2D6) was 360 nM, the bioavailability [26] was 90% and the Clp (Canis familiaris [14]) was 22.5 mL/min/kg. For the same compound, the IC50 (Cytochrome P450 2C9) was 410 nM, the half-life [15] was 70 min and the IC50 [6] was 0.1 nM. For the same compound, the bioavailability [27] was 100% and the IC50 [7] was 0.3 nM.

For `CC(C)(C)NC(=O)[C@@H]1CN(Cc2cccnc2)CCN1C[C@@H](O)C[C@@H](Cc1ccccc1)C(=O)N[C@H]1c2ccccc2C[C@H]1O.O`, the CL/F [28] was 16 mL/min/kg, the IC95 (MT4 [1]) was greater than 1000 nM and the IC95 (MT4 [2]) was greater than 1000 nM. It also gave an IC95 (MT4 [4]) of 50 nM, a bioavailability [18] of 72% and an IC95 (MT4 [5]) greater than 1000 nM. For the same compound, the half-life [19] was 28 min and the AUC [29] was 12.5 µM·h.

Compound `O=C(N[C@H]1c2ccccc2OC[C@H]1O)[C@H](Cc1ccccc1)C[C@H](O)CN1CCN(Cc2ccc(-c3ccncc3)o2)C[C@H]1C(=O)NCC(F)(F)F` has a CLint scaled [9] of 133 mL/min/kg, an IC95 (MT4 [1]) of 31 nM and an IC50 (Cytochrome P450 3A4) of 320 nM. The IC95 (MT4 [2]) was 31 nM, the IC50 [3] was 1.3 nM and the IC50 [10] was 0.08 nM. For the same compound, the bioavailability [11] was 55%, the Cmax [12] was 5.3 µM and the CL/F [30] was 24.5 mL/min/kg. For the same compound, the AUC [31] was 2.6 µM·h, the IC95 (MT4 [4]) was no more than 8 nM and the IC50 (Cytochrome P450 2D6) was 530 nM. The IC50 (Cytochrome P450 2C9) was 5500 nM, the IC95 (MT4 [5]) was 15 nM and the half-life [15] was 60 min. For the same compound, the IC50 [6] was 0.8 nM and the IC50 [7] was 0.6 nM.
